Measured values reported in article PMC9364358 (RSC Advances, 2022).

Key:
MOPC-315 cell line = assay: Cytotoxicity; format: cell-based
HDACs = assay: Fluorometric HDAC activity assay; format: cell-based; conditions: MCF-7 cells, 30 μM, 2 h
How it was run: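 MCF-7 cells grown in RPMI-1640 with 10% FBS and 1% penicillin at 37 °C, 5% CO2, then seeded at 5 × 10^3 cells/well. After 24 h, medium was replaced, and HDAC substrate plus test compound (final 30 μM) or trichostatin A was added for 2 h. Developer mix was then added for 30 min at 37 °C, and fluorescence was read (ex 368 nm, em 442 nm).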

HDAC6 = biological target: T1, HDAC6 (Homo sapiens, UniProt Q9UBN7); format: biochemical
T1 sequence (Q9UBN7 1-1215): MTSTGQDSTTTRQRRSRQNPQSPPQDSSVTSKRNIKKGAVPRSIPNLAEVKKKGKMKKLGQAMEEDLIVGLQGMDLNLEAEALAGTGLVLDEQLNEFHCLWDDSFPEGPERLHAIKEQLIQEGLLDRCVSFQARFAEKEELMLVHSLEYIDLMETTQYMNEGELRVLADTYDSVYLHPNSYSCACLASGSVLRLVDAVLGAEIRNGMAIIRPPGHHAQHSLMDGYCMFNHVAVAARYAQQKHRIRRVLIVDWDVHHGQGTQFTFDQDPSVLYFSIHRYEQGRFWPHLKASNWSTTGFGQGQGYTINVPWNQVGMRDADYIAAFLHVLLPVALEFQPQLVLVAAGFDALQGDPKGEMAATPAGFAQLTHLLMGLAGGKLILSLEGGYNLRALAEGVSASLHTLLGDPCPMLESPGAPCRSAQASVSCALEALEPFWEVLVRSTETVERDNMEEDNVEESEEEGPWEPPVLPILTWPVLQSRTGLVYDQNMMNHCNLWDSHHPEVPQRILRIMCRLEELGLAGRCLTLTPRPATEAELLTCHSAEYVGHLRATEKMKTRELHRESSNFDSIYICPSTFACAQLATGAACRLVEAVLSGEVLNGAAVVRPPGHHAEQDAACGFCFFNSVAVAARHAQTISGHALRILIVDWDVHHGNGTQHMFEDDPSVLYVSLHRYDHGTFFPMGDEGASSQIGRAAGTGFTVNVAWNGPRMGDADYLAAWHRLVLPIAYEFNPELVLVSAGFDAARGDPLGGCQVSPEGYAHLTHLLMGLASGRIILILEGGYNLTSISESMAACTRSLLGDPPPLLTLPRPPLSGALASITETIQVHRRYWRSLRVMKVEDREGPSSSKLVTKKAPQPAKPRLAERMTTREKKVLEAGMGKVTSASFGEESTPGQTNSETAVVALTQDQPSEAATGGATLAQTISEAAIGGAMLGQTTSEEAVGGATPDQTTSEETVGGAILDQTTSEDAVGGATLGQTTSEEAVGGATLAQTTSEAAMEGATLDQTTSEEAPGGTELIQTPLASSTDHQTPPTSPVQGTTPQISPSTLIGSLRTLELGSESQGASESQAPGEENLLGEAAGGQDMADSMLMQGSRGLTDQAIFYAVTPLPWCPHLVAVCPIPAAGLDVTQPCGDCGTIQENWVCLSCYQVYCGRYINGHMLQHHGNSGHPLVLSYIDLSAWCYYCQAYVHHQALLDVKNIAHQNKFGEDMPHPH
How it was run: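 HDAC6 enzyme was incubated 30 min with test compound at graded concentrations (DMSO) and HDAC substrate 2 (200 μM stock) in HDAC assay buffer with BSA (1 mg mL−1 stock). The reaction was stopped with HDAC assay developer for 15 min at room temperature, and fluorescence was read at 485/528 nm. A reference HDAC inhibitor served as positive control.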

inhibition at 5 µM (HDAC6): 64.5%
SMILES: O=C(/C=C/c1cccc(S(=O)(=O)Nc2ccccc2)c1)NO [Belinostat]
IC50 (MOPC-315 cell line; Mus musculus, MOPC 315, 24 h, MOPC-315 cell line, 24 h incubation): 318 ± 49 nM
Fold change (MOPC-315 cell line; potency relative to belinostat (belinostat = 1.000), MOPC-315): 1.000
pan-HDAC inhibitory activity (HDAC activity, fluorescence signal) (HDACs): the activity was decreased
